Reference: paper PMC4062594 (Nature chemical biology, 2014)

What was measured:
PTP1B1-405 [1] = molecular target: T1, PTP1B1-405 (Homo sapiens, UniProt P18031); test: PTP assay with DiFMUP substrate; type: biochemical
T1 sequence (P18031 1-405): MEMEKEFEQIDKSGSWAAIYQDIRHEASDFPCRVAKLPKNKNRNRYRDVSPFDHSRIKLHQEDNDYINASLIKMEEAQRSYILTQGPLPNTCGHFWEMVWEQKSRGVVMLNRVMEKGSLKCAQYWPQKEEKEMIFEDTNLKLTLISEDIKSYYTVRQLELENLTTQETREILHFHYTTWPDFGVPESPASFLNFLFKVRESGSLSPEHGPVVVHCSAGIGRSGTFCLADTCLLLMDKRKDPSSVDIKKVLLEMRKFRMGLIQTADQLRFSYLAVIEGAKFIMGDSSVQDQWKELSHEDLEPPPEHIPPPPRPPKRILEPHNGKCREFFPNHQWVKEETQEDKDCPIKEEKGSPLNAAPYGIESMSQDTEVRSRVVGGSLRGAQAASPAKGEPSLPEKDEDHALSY

PTP1B1-321 = molecular target: T2, PTP1B1-321 (Homo sapiens, UniProt P18031); test: PTP assay with DiFMUP substrate; type: biochemical
T2 sequence (P18031 1-321): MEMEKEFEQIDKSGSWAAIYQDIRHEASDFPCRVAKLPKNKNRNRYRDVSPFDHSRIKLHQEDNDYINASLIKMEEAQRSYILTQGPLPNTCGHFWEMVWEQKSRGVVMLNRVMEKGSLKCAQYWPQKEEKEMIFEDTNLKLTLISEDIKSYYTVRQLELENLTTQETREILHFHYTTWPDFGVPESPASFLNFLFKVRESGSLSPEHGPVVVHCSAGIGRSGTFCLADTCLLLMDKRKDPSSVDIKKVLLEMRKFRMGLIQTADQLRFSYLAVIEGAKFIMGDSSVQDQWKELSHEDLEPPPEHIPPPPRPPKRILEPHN

PTP1B1-405 [2] = molecular target: T1, PTP1B1-405; test: Direct binding assay with [3H]-MSI-1436
PTP1B1-405 [3] = molecular target: T1, PTP1B1-405; test: Gel filtration
PTP1B1-405 [4] = molecular target: T1, PTP1B1-405; test: Limited proteolysis with trypsin; conditions: saturating concentrations of MSI-1436 (5 μM)
PTP1B (1-346) = molecular target: T3, PTP1B (1-346) (Homo sapiens, UniProt P18031); test: PTP assay, truncation mutant; type: biochemical; conditions: similar to PTP1B1-321
T3 sequence (P18031 1-346): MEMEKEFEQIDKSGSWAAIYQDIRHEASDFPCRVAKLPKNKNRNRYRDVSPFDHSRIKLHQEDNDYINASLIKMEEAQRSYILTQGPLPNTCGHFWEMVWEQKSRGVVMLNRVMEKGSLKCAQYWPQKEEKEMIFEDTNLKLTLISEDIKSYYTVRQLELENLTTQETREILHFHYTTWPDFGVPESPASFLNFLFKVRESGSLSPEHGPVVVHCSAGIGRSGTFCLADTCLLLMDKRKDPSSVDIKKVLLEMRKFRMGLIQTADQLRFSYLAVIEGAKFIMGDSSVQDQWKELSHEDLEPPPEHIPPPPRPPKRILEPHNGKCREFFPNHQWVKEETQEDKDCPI
Procedure, shortened: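 Continuous fluorescence PTP assay with 10 nM purified PTP1B and 10 μM DiFMUP substrate. Emission at 450 nm was monitored for 20 minutes.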

PTP1B1-405 [5] = molecular target: T1, PTP1B1-405; test: Binding of recombinant protein to bead-immobilized compound; conditions: in vitro
Procedure, shortened: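 Beads were washed in the same buffer plus 0.01% NP-40 and 1% glycerol, then heat-eluted in SDS sample buffer. Eluates were run on 10% SDS-PAGE and stained with Coomassie or silver.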

10A.B2 cells = test: Cell migration assay; type: cell-based; conditions: 2D culture, similar extent to PTP1B-directed shRNA
BT-474 cells = test: Cell migration assay; type: cell-based; conditions: HER2-positive, MSI-1436 5 µM
SKBR3 cells = test: Cell migration assay; type: cell-based; conditions: HER2-positive, MSI-1436 5 µM
[6] = tested on: panel of breast cancer cells; test: Annexin/PI staining; type: cell-based; conditions: cells sensitive to Lapatinib
Procedure, shortened: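 Cells (1 × 10^5) plated in 6-well plates in growth medium, left untreated or given test compound at 2 and 5 μM. Stained with annexin and PI per kit instructions, then analysed by flow cytometry.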

MCF10A-NeuNT cells = test: Cell migration with PTP1B knock-down and re-expression; type: cell-based
Procedure, shortened: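 MCF10A-NeuNT cells carried doxycycline-inducible control or PTP1B shRNA miRs; doxycycline (500 ng/mL) was added 12 h after seeding and refreshed every 12 h. Cells were transfected 24 h with wild type or L192A/S372P PTP1B, then left untreated or given test compound (1 or 2 μM). Cells were run in Matrigel invasion chambers (8.0 μm pores) for 24–48 h, and migrated cells were Giemsa-stained and counted. Three experiments, in duplicate.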

[7] = tested on: tyrosine phosphorylation-dependent signaling in tumors; test: Immunoblotting of tumor lysates from NDL2 mice; type: in vivo; conditions: tumor samples from treated NDL2 animals
Procedure, shortened: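 Tumours from treated NDL2 mice were dissected free of connective tissue, ground under liquid nitrogen and lysed 30 min on ice. Lysis buffer: HEPES pH 7.4, glycerol, Triton X-100, NaCl, EGTA, 1 mM orthovanadate, 20 mM NaF, protease inhibitors. Lysates were cleared at 12,000 x g, 15 min, 4 °C. Lysate (20 μg) was blotted with anti-phosphotyrosine (4G10), anti-p62DOK and anti-phospho-Erk, then stripped and reprobed with total-protein antibodies.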

CC(C)[C@@H](CC[C@@H](C)[C@H]1CC[C@H]2[C@@H]3[C@H](O)C[C@H]4C[C@@H](NCCCNCCCCNCCCN)CC[C@]4(C)[C@H]3CC[C@]12C)OS(=O)(=O)O [MSI-1436, Trodusquemine]
mode of inhibition (PTP1B1-405 [1]): reversible non-competitive inhibitor | mode of inhibition (PTP1B1-321): reversible non-competitive inhibitor | Hill coefficient (PTP1B1-405 [2]; Hill plot): 1.3 | stoichiometry (PTP1B1-405 [2]; scintillation counting): 2 mol/mol | oligomerization of the phosphatase (PTP1B1-405 [3]): did not cause the phosphatase to oligomerize | calculated molecular weight of PTP1B1-405 (PTP1B1-405 [3]; in the presence of the inhibitor (~47k in the absence)): ~ 43 k | sensitivity to trypsin (PTP1B1-405 [4]): more trypsin-resistant state | inhibitory potency compared to PTP1B1-405 and PTP1B1-394 (PTP1B (1-346)): lower | binding to bead-immobilized compound (PTP1B1-405 [5]): bound | migration (10A.B2 cells): inhibited migration | migration (BT-474 cells): attenuated migration | migration (SKBR3 cells): attenuated migration | apoptosis [6]: limited effect on apoptosis | migration (MCF10A-NeuNT cells; PTP1B knock-down, reconstituted with PTP1B-L192A/S372P, MSI-1436 1 or 2 μM): no longer sensitive | migration (MCF10A-NeuNT cells; PTP1B knock-down, reconstituted with wild type PTP1B, MSI-1436 1 or 2 μM): remained sensitive to inhibition | migration (MCF10A-NeuNT cells; absence of doxycycline (endogenous PTP1B)): attenuated | phosphorylation of p44/42 MAP kinase [7]: decrease | tyrosine phosphorylation of p62DOK [7]: significant increase
